Results from ChEMBL document CHEMBL1629439, “High-throughput identification of antibacterials against methicillin-resistant Staphylococcus aureus (MRSA) and the transglycosylase” (Bioorg Med Chem, 2010).
≈ marks a conversion by molar mass, not a printed value.

Tests used:
[1] = system: Staphylococcus aureus; assay: Antimicrobial activity against Staphylococcus aureus ATCC 29213 after 18 to 24 hrs by alamar blue assay
[2] = system: Staphylococcus aureus; assay: Antimicrobial activity against methicillin-resistant Staphylococcus aureus ATCC 33592 after 18 to 24 hrs by alamar blue assay; assay type: functional; settings: Staphylococcus aureus, ATCC 33592; read-out: MIC
How it was run: (§1)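 Broth microdilution per NCCLS standard, Mueller-Hinton broth, 8-point twofold dilutions; exponentially growing cells at 5 10^5 cells/ml with compound, 18–24 h at 37 C; 20% Alamar blue added, fluorescence read; MIC90 taken as lowest concentration preventing at least 90% growth.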

[3] = system: Acinetobacter baumannii; assay: Antimicrobial activity against Acinetobacter baumannii ATCC 49139 after 18 to 24 hrs by alamar blue assay; assay type: functional; settings: Acinetobacter baumannii, ATCC 49139; read-out: MIC
How it was run: (§2)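 Broth microdilution per NCCLS in Mueller-Hinton broth, 8-point twofold dilutions, 384-well format. Exponential-phase cells at 5 × 10^5 cells/ml incubated with compound 18–24 h at 37 °C, then 20% Alamar blue added and fluorescence read. MIC90 taken as the lowest concentration preventing at least 90% bacterial growth.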

[4] = system: Pseudomonas aeruginosa; assay: Antimicrobial activity against Pseudomonas aeruginosa ATCC 25619 after 18 to 24 hrs by alamar blue assay; assay type: functional; settings: Pseudomonas aeruginosa, ATCC 25619; read-out: MIC
How it was run: as §2

[5] = system: Escherichia coli; assay: Antimicrobial activity against Escherichia coli ATCC […] after 18 to 24 hrs by alamar blue assay; assay type: functional; settings: Escherichia coli; read-out: MIC
How it was run: as §2

[6] = system: Serratia marcescens; assay: Antimicrobial activity against Serratia marcescens ATCC 14756 after 18 to 24 hrs by alamar blue assay; assay type: functional; settings: Serratia marcescens, ATCC 14756; read-out: MIC
How it was run: as §2

[7] = system: Staphylococcus aureus; assay: Antimicrobial activity against oxacillin- and methicillin-resistant Staphylococcus aureus isolate Sa-OXA-R2 after 18 to 24 hrs by alamar blue assay; assay type: functional
How it was run: as §1

[8] = system: Bacillus subtilis; assay: Antimicrobial activity against Bacillus subtilis ATCC 23857 after 18 to 24 hrs by alamar blue assay; assay type: functional
How it was run: as §2

[9] = system: Mycolicibacterium smegmatis; assay: Antimicrobial activity against Mycobacterium smegmatis BCRC 11565 after 18 to 24 hrs by alamar blue assay; assay type: functional; settings: Mycolicibacterium smegmatis, BCRC 11565; read-out: MIC
How it was run: as §2

[10] = system: Staphylococcus aureus; assay: Antimicrobial activity against methicillin-resistant Staphylococcus aureus isolate NTUH4722 after 18 to 24 hrs by alamar blue assay; assay type: functional
How it was run: as §1

[11] = system: Stenotrophomonas maltophilia; assay: Antimicrobial activity against Stenotrophomonas maltophilia ATCC 13637 after 18 to 24 hrs by alamar blue assay; assay type: functional; settings: Stenotrophomonas maltophilia, ATCC 13637; read-out: MIC
How it was run: as §2

Row | Compound | MIC [1] | MIC [2] | MIC [3] | MIC [4] | MIC [5] | MIC [6] | MIC [7] | MIC [8] | MIC [9] | MIC [10] | MIC [11]
1 | Cc1c(CC(=O)NCC(=O)O)c(=O)oc2c(C)c3occ(-c4ccc(Cl)cc4)c3cc12 | 1.25 µg/mL (≈ 2.84 µM) | 1.25 µg/mL (≈ 2.84 µM) | > 256 µg/mL | > 256 µg/mL | > 256 µg/mL | > 256 µg/mL | 1.25 µg/mL (≈ 2.84 µM) | > 64 µg/mL | 1 µg/mL (≈ 2.27 µM) | 1.25 µg/mL (≈ 2.84 µM) | > 256 µg/mL
2 | O=C(CCN1C(=O)c2cccc3cccc(c23)C1=O)N1CCN(C/C=C/c2ccccc2)CC1 | 0.5 µg/mL (≈ 1.1 µM) | 1 µg/mL (≈ 2.2 µM) | > 256 µg/mL | > 256 µg/mL | > 256 µg/mL | > 256 µg/mL | 0.25 µg/mL (≈ 0.551 µM) | 4 µg/mL (≈ 8.82 µM) | 4 µg/mL (≈ 8.82 µM) | 4 µg/mL (≈ 8.82 µM) | > 256 µg/mL
3 | CCc1ccccc1NS(=O)(=O)c1ccc2c(c1)NC(=O)C(C)S2 (stereo not drawn) | 0.5 µg/mL (≈ 1.38 µM) | 1 µg/mL (≈ 2.76 µM) | > 256 µg/mL | > 256 µg/mL | > 256 µg/mL | > 256 µg/mL | 1 µg/mL (≈ 2.76 µM) | < 0.03 µg/mL | > 64 µg/mL | 32 µg/mL (≈ 88.3 µM) | > 256 µg/mL
4 | COC(=O)c1ccccc1NC(=O)c1ccc([N+](=O)[O-])o1 | 8 µg/mL (≈ 27.6 µM) | 0.5 µg/mL (≈ 1.72 µM) | 12 µg/mL (≈ 41.3 µM) | 128 µg/mL (≈ 441 µM) | 256 µg/mL (≈ 882 µM) | 32 µg/mL (≈ 110 µM) | 2 µg/mL (≈ 6.89 µM) | 0.06 µg/mL (≈ 0.207 µM) | 0.5 µg/mL (≈ 1.72 µM) | 4 µg/mL (≈ 13.8 µM) | 32 µg/mL (≈ 110 µM)
5 | CCC1Sc2ccc(S(=O)(=O)Nc3ccc(C)cc3C)cc2NC1=O (stereo not drawn) | 1 µg/mL (≈ 2.66 µM) | 8 µg/mL (≈ 21.2 µM) | > 256 µg/mL | > 256 µg/mL | > 256 µg/mL | > 256 µg/mL | > 64 µg/mL | < 0.03 µg/mL | > 64 µg/mL | 4 µg/mL (≈ 10.6 µM) | > 256 µg/mL
6 | O=C(Nc1cc(Cl)ccc1Cl)c1cc(Br)cc(Br)c1O | 1 µg/mL (≈ 2.27 µM) | 1 µg/mL (≈ 2.27 µM) | 16 µg/mL (≈ 36.4 µM) | 16 µg/mL (≈ 36.4 µM) | 8 µg/mL (≈ 18.2 µM) | 16 µg/mL (≈ 36.4 µM) | 0.5 µg/mL (≈ 1.14 µM) | < 0.03 µg/mL | 0.5 µg/mL (≈ 1.14 µM) | 0.5 µg/mL (≈ 1.14 µM) | 16 µg/mL (≈ 36.4 µM)
7 | O=C(Nc1ccc(Cl)cc1)c1cc(Br)ccc1NS(=O)(=O)c1ccc(Cl)cc1 | 0.25 µg/mL (≈ 0.5 µM) | 0.25 µg/mL (≈ 0.5 µM) | > 256 µg/mL | > 256 µg/mL | > 256 µg/mL | > 256 µg/mL | 0.5 µg/mL (≈ 1 µM) | < 0.03 µg/mL | > 64 µg/mL | 0.25 µg/mL (≈ 0.5 µM) | > 256 µg/mL
8 | O=C(Nc1cc(Cl)ccc1Cl)c1cc(Cl)cc(Cl)c1O | 1 µg/mL (≈ 2.85 µM) | 0.5 µg/mL (≈ 1.42 µM) | 16 µg/mL (≈ 45.6 µM) | 16 µg/mL (≈ 45.6 µM) | 8 µg/mL (≈ 22.8 µM) | 16 µg/mL (≈ 45.6 µM) | 2 µg/mL (≈ 5.7 µM) | < 0.03 µg/mL | 0.5 µg/mL (≈ 1.42 µM) | 0.5 µg/mL (≈ 1.42 µM) | 16 µg/mL (≈ 45.6 µM)
9 | CCCC(NC(=O)Cc1c(C)c2cc3c(-c4ccc(Cl)cc4)coc3c(C)c2oc1=O)C(=O)O (stereo not drawn) | 1.25 µg/mL (≈ 2.59 µM) | 2.5 µg/mL (≈ 5.19 µM) | > 256 µg/mL | > 256 µg/mL | > 256 µg/mL | > 256 µg/mL | 1.25 µg/mL (≈ 2.59 µM) | > 64 µg/mL | 1 µg/mL (≈ 2.07 µM) | 2.5 µg/mL (≈ 5.19 µM) | > 256 µg/mL
10 | CCCc1cc(O)nc(N2NC(C)=CC2NC(=O)c2ccccc2F)n1 (stereo not drawn) | 2 µg/mL (≈ 5.6 µM) | 0.5 µg/mL (≈ 1.4 µM) | > 256 µg/mL | > 256 µg/mL | > 256 µg/mL | > 256 µg/mL | 1 µg/mL (≈ 2.8 µM) | 0.25 µg/mL (≈ 0.7 µM) | 0.25 µg/mL (≈ 0.7 µM) | 1 µg/mL (≈ 2.8 µM) | > 256 µg/mL
11 | CCC1Sc2ccc(S(=O)(=O)Nc3cc(Cl)ccc3C)cc2NC1=O (stereo not drawn) | 4 µg/mL (≈ 10.1 µM) | > 64 µg/mL | > 256 µg/mL | > 256 µg/mL | > 256 µg/mL | > 256 µg/mL | 16 µg/mL (≈ 40.3 µM) | < 0.03 µg/mL | > 64 µg/mL | 16 µg/mL (≈ 40.3 µM) | > 256 µg/mL
12 | Cc1ccc(NS(=O)(=O)c2ccc3c(c2)NC(=O)C(C)S3)c(C)c1 (stereo not drawn) | 2 µg/mL (≈ 5.52 µM) | 32 µg/mL (≈ 88.3 µM) | > 256 µg/mL | > 256 µg/mL | > 256 µg/mL | > 256 µg/mL | > 64 µg/mL | < 0.03 µg/mL | > 64 µg/mL | 4 µg/mL (≈ 11 µM) | > 256 µg/mL
13 | O=C(Nc1nnc(-c2ccc(F)cc2)o1)c1cccc(C(F)(F)F)c1 | 0.5 µg/mL (≈ 1.42 µM) | 0.5 µg/mL (≈ 1.42 µM) | > 256 µg/mL | > 256 µg/mL | > 256 µg/mL | > 256 µg/mL | 4 µg/mL (≈ 11.4 µM) | 0.5 µg/mL (≈ 1.42 µM) | 0.5 µg/mL (≈ 1.42 µM) | 1 µg/mL (≈ 2.85 µM) | > 256 µg/mL
